In ChEMBL document CHEMBL3616430, “Discovery, synthesis and biochemical profiling of purine-2,6-dione derivatives as inhibitors of the human poly(A)-selective ribonuclease Caf1” (Bioorg Med Chem Lett, 2015):
The source made the active and inactive calls. No cut-off for these calls is given here.

Molecular target: CCR4-NOT transcription complex subunit 6 (Homo sapiens) (UniProt Q9ULM6)
Assay: Inhibition of Ccr4 (unknown origin) at 10 uM by fluorescence-based assay
Summary of the method: (§1)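 Fluorescence-based ribonuclease activity assay with Ccr4, using one compound concentration per reaction (30, 10 or 3 μM, as in each line). The reactions compared were a no-enzyme control, a complete reaction with enzyme, and a complete reaction plus compound. Data are shown with standard deviation error bars.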

Chain of CCR4-NOT transcription complex subunit 6 (Homo sapiens) (Q9ULM6 whole entry, one chain of several): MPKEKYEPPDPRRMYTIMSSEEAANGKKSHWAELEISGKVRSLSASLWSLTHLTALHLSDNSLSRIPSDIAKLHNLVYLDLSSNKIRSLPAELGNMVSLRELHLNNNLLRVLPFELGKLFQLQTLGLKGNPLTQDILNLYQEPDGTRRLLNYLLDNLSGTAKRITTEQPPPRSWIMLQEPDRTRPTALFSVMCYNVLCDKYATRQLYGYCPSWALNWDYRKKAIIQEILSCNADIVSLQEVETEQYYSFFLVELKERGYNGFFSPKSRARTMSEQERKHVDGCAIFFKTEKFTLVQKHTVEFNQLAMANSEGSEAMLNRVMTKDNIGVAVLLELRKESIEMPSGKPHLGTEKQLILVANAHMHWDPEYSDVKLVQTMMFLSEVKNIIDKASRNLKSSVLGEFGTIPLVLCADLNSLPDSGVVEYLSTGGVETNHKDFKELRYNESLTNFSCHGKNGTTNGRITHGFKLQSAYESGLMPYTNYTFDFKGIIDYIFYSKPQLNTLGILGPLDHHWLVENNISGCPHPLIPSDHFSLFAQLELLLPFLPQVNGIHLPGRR

Q: With `O=c1[nH]c2ncn(CCc3ccccc3)c2c(=O)n1O` as the compound, how does the inhibition read?
A: The inhibition was “inactive”.

Q: For `O=c1[nH]c2ncn(CCc3ccccn3)c2c(=O)n1O`, which inhibition is on record?
A: Its inhibition is “inactive”.

Q: `O=c1[nH]c2ncn(CCOc3ccccc3)c2c(=O)n1O` was tested. Which inhibition did it give?
A: The inhibition was “inactive”.

Q: With `O=c1[nH]c2ncn(CCc3cccs3)c2c(=O)n1O` as the compound, how does the inhibition read?
A: The inhibition was “inactive”.

Molecular target: CCR4-NOT transcription complex subunit 6 (Homo sapiens) (UniProt Q9ULM6)
Assay: Inhibition of Ccr4 (unknown origin) at 30 uM by fluorescence-based assay
Summary of the method: as §1

Q: How did the inhibition turn out when `O=c1c2c(ncn2CCc2ccccc2)n(CCCc2ccccc2)c(=O)n1O` was run?
A: The inhibition was “inactive”.

Q: How did the inhibition turn out when `CCCCCCCCCn1c(=O)n(O)c(=O)c2c1ncn2CCc1ccccc1` was run?
A: The inhibition was “inactive”.

Q: `O=c1[nH]c2ncn(Cc3ccccc3)c2c(=O)n1O` was tested. Which inhibition did it give?
A: The inhibition was “inactive”.

Q: For `CCn1c(=O)n(O)c(=O)c2c1ncn2CCc1ccccc1`, which inhibition is on record?
A: The inhibition was “inactive”.

Q: Which inhibition does the source give for `CCCCCn1c(=O)n(O)c(=O)c2c1ncn2CCc1ccccc1` here?
A: Its inhibition is “inactive”.

Q: How did the inhibition turn out when `Cn1c(=O)n(O)c(=O)c2c1ncn2CCc1ccccc1` was run?
A: Its inhibition is “inactive”.

Q: For `O=c1[nH]c2ncn(Cc3cccnc3)c2c(=O)n1O`, which inhibition is on record?
A: Its inhibition is “inactive”.

Q: For `O=c1[nH]c2ncn(C3CCCCC3)c2c(=O)n1O`, which inhibition is on record?
A: The inhibition was “inactive”.

Q: `O=c1[nH]c2ncn(Cc3ccccn3)c2c(=O)n1O` was tested. Which inhibition did it give?
A: The inhibition was “inactive”.

Q: With `O=c1[nH]c2ncn(Cc3ccncc3)c2c(=O)n1O` as the compound, how does the inhibition read?
A: Its inhibition is “inactive”.

Molecular target: CCR4-NOT transcription complex subunit 6 (Homo sapiens) (UniProt Q9ULM6)
Assay: Inhibition of Ccr4 (unknown origin) at 3 uM by fluorescence-based assay
Summary of the method: as §1

Q: For `CN(C)CCCn1c(=O)n(O)c(=O)c2c1ncn2CCc1ccccc1`, which inhibition is on record?
A: Its inhibition is “inactive”.

Q: Which inhibition does the source give for `CC(C)CCCn1c(=O)n(O)c(=O)c2c1ncn2CCc1ccccc1` here?
A: The inhibition was “inactive”.
